≈ marks a conversion by molar mass, not a printed value.
The compounds below were run on Mycobacterium tuberculosis (assay: Antimicrobial activity against Mycobacterium tuberculosis H37Rv ATCC 27294 expressing luciferase reporter gene assessed as growth inhibition at 0.1 uM after 6 days by luminometry relative to control). Conditions: H37Rv ATCC 27294, 144 h, read-out: GI.
Assay type: functional
Method in brief: (§1)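 Single-concentration screen of the luminescent H37Rv reporter strain in 7H9-10% FCS, inoculated at 50,000 RLU/ml, 6 days at 37 °C. Luminescence was read after n-decanal addition. Percent inhibition is versus the untreated culture, as the mean of triplicate cultures.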
`Cc1nc(-c2ccc(F)cc2)cc2c1C(=O)c1ccccc1C2=O` was tested, and the inhibition of growth at 0.1 µM was 41%. Compound `O=C1c2ccccc2-c2nccc3cncc1c23` has an inhibition of growth at 0.1 µM of 11%. Compound `Cc1nc(-c2ccccc2)cc2c1C(=O)c1ccccc1C2=O` has an inhibition of growth at 0.1 µM of 21%. Compound `Cc1nc(C(C)(C)C)cc2c1C(=O)c1ccccc1C2=O` has an inhibition of growth at 0.1 µM of less than 10%. `CN(C)/C=C/c1nc(C(C)(C)C)cc2c1C(=O)c1ccccc1C2=O` gave an inhibition of growth at 0.1 µM of 21%. For `Cc1cncc2c1C(=O)c1ccccc1C2=O`, the inhibition of growth at 0.1 µM was less than 10%. Compound `Cc1nc(-c2ccc(Cl)cc2)cc2c1C(=O)c1ccccc1C2=O` has an inhibition of growth at 0.1 µM of 42%. `CC(C)(C)c1ccc(-c2cc3c4c(nccc4n2)-c2ccccc2C3=O)cc1` was tested, and the inhibition of growth at 0.1 µM was 32%. For `COc1ccc(-c2cc3c(c(C)n2)C(=O)c2ccccc2C3=O)cc1`, the inhibition of growth at 0.1 µM was 32%. Compound `Cc1nc(C(C)C)cc2c1C(=O)c1ccccc1C2=O` has an inhibition of growth at 0.1 µM of less than 10%. `COc1ccc(OC)c(-c2cc3c4c(nccc4n2)-c2ccccc2C3=O)c1` was tested, and the inhibition of growth at 0.1 µM was 39%. Work on `COc1ccc(OC)c(-c2cc3c(c(/C=C/N(C)C)n2)C(=O)c2ccccc2C3=O)c1` yielded an inhibition of growth at 0.1 µM of 35%.

What follows are compounds tested on Mycobacterium tuberculosis (assay: Antimicrobial activity against Mycobacterium tuberculosis H37Rv ATCC 27294 expressing luciferase reporter gene assessed as growth inhibition at 1 uM after 6 days by luminometry relative to control). Conditions: H37Rv ATCC 27294, 144 h, read-out: GI.
Assay type: functional
Method in brief: as §1
`Cc1nc(-c2ccc(F)cc2)cc2c1C(=O)c1ccccc1C2=O` gave an inhibition of growth at 1 µM of 68%. `O=C1c2ccccc2-c2nccc3cncc1c23` showed an inhibition of growth at 1 µM of 25%. With `Cc1nc(-c2ccccc2)cc2c1C(=O)c1ccccc1C2=O` the inhibition of growth at 1 µM was 66%. With `Cc1nc(C(C)(C)C)cc2c1C(=O)c1ccccc1C2=O` the inhibition of growth at 1 µM was 18%. With `CN(C)/C=C/c1nc(C(C)(C)C)cc2c1C(=O)c1ccccc1C2=O` the inhibition of growth at 1 µM was 53%. With `Cc1cncc2c1C(=O)c1ccccc1C2=O` the inhibition of growth at 1 µM was 11%. In the case of `Cc1nc(-c2ccc(Cl)cc2)cc2c1C(=O)c1ccccc1C2=O`, the inhibition of growth at 1 µM is reported as 68%. Work on `CC(C)(C)c1ccc(-c2cc3c4c(nccc4n2)-c2ccccc2C3=O)cc1` yielded an inhibition of growth at 1 µM of 41%. For `COc1ccc(-c2cc3c(c(C)n2)C(=O)c2ccccc2C3=O)cc1`, the inhibition of growth at 1 µM was 70%. Work on `Cc1nc(C(C)C)cc2c1C(=O)c1ccccc1C2=O` yielded an inhibition of growth at 1 µM of 24%. For `COc1ccc(OC)c(-c2cc3c4c(nccc4n2)-c2ccccc2C3=O)c1`, the inhibition of growth at 1 µM was 75%. With `COc1ccc(OC)c(-c2cc3c(c(/C=C/N(C)C)n2)C(=O)c2ccccc2C3=O)c1` the inhibition of growth at 1 µM was 47%.

What follows are compounds tested on Mycobacterium tuberculosis (assay: Antimicrobial activity against Mycobacterium tuberculosis H37Rv ATCC 27294 expressing luciferase reporter gene assessed as growth inhibition at 10 uM after 6 days by luminometry relative to control). Conditions: H37Rv ATCC 27294, 144 h, read-out: GI.
Assay type: functional
Method in brief: as §1
With `Cc1nc(-c2ccc(F)cc2)cc2c1C(=O)c1ccccc1C2=O` the inhibition of growth at 10 µM was 100%. For `O=C1c2ccccc2-c2nccc3cncc1c23`, the inhibition of growth at 10 µM was 62%. `Cc1nc(-c2ccccc2)cc2c1C(=O)c1ccccc1C2=O` showed an inhibition of growth at 10 µM of 98%. With `Cc1nc(C(C)(C)C)cc2c1C(=O)c1ccccc1C2=O` the inhibition of growth at 10 µM was 51%. In the case of `CN(C)/C=C/c1nc(C(C)(C)C)cc2c1C(=O)c1ccccc1C2=O`, the inhibition of growth at 10 µM is reported as 73%. With `Cc1cncc2c1C(=O)c1ccccc1C2=O` the inhibition of growth at 10 µM was 48%. With `Cc1nc(-c2ccc(Cl)cc2)cc2c1C(=O)c1ccccc1C2=O` the inhibition of growth at 10 µM was 100%. With `CC(C)(C)c1ccc(-c2cc3c4c(nccc4n2)-c2ccccc2C3=O)cc1` the inhibition of growth at 10 µM was 73%. `COc1ccc(-c2cc3c(c(C)n2)C(=O)c2ccccc2C3=O)cc1` was tested, and the inhibition of growth at 10 µM was 100%. With `Cc1nc(C(C)C)cc2c1C(=O)c1ccccc1C2=O` the inhibition of growth at 10 µM was 54%. `COc1ccc(OC)c(-c2cc3c4c(nccc4n2)-c2ccccc2C3=O)c1` was tested, and the inhibition of growth at 10 µM was 87%. Compound `COc1ccc(OC)c(-c2cc3c(c(/C=C/N(C)C)n2)C(=O)c2ccccc2C3=O)c1` has an inhibition of growth at 10 µM of 87%.

These compounds were tested on Mycobacterium intracellulare (assay: Antimicrobial activity against Mycobacterium intracellulare). Conditions: not given.
Assay type: functional
`Cc1ccnc2c1C(=O)c1ccccc1C2=O` [CLEISTOPHOLINE] was tested, and the MIC was 12.5 µg/mL (≈ 56 µM). Work on `CCc1ccnc2c1C(=O)c1ccccc1C2=O` yielded an MIC of 12.5 µg/mL (≈ 52.7 µM). `CCOc1nc2c3c(ncc(Br)c3c1Br)-c1ccccc1C2=O` was tested, and the MIC was 25 µg/mL (≈ 57.6 µM). Compound `O=C1c2ccccc2-c2nccc3c2c1nc1ccccc13` [BENZOSAMPANGINE] has an MIC of 0.39 µg/mL (≈ 1.38 µM).

Source: ChEMBL document CHEMBL2434878, “Synthesis and antimycobacterial activity of analogues of the bioactive natural products sampangine and cleistopholine” (Eur J Med Chem, 2013)
